# Assay outcomes from PubChem.
# This is a sample that favours compounds with a hit; in the whole collection about 2.2% have one here.
# Wee1 stabilizer: Wee1 degradation inhibitors, primary screen, cell-based, HeLa, Wee1K328M-luciferase, luminescence; HeLa Luc-Wee1K328M stability; 100% = proteasome inhibitor MG132 effect; 220,000 compounds, 1.2% hits; Wee1-like protein kinase (Homo sapiens), P30291; reporter increase, % at 5 µM; AID 1321, 2008;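 active means activation above the mean of all tested compounds plus 3 SD, set per screening run, cut at about 8.8% in these data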;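 further: cells exposed to compound for 20 h before luminescence read; 0% = DMSO alone and 100% = MG132 at 30 µM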
# Target sequence (P30291 whole entry K328M): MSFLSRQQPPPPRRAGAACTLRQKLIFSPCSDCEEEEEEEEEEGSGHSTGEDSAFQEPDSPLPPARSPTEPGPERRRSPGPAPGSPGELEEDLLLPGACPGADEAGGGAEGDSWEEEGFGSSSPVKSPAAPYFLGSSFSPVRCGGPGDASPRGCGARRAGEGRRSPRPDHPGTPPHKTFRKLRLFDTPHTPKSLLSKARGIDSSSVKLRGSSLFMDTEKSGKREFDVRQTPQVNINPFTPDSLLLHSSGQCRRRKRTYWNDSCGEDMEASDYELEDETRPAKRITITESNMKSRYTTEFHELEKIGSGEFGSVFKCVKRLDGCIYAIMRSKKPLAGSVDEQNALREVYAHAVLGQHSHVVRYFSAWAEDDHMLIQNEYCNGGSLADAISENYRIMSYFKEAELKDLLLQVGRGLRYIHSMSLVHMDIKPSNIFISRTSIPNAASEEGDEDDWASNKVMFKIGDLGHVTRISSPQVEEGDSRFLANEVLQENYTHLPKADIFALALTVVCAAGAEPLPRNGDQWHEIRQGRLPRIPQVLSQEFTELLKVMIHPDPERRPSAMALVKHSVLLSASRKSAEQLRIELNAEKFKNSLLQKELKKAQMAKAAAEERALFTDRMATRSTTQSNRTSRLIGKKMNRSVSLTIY
# TRAIL sens C8: viability loss with TRAIL in NB7+C8 cells, primary screen, TRAIL sensitizer project, cell-based, ATPlite luminescence. inhibition (viability loss, TRAIL sensitization), % at 10 µM. 360,000 compounds, 1% hits. AID 624354, 2012;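 active means compounds causing at least 50% loss of cell viability in the single-dose screen, relative to plate controls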
# FLuc inh counter: firefly luciferase enzyme inhibitors, primary screen, artefact control for luciferase-based inhibitor screens, biochemical, luminescence, ATPLite. AID 1006, 2008. inhibition, % at 10 µM. Luciferin 4-monooxygenase (Photinus pyralis), P08659. 200,000 compounds, 1.5% hits. 10 min;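 active means inhibition above about 50% when tested at 10 µM, limit read from the data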
# FLuc stim CS: FLuc activators, initial screening, artefact control for FLuc-dependent activation tests, biochemical, ATPlite luminescence; Luciferin 4-monooxygenase (Photinus pyralis), P08659; ATPlite luciferase biochemical, 10 min; 0 = ATP-free wells, 1 = DMSO control; activation factor at 10 µM; 200,000 tested, under 10 active; AID 1027, 2008;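 active means luciferase activation factor, scaled between plate controls, of at least 2 with compound at 10 µM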
#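 System: cell-free luciferase reagent; medium: PBS as buffer for the ATP substrate; doses: test compounds dosed from 2 mM stocks in 100% DMSO; incubation: 10 min, room temperature; measured by: luminescence from luciferase reaction; read-out: luciferase activation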
# PPC-1+TRAIL kill: compounds killing PPC-1 cancer cells with TRAIL present, primary screen, TRAIL potentiator project, ATPLite luminescence, uHTS. 220,000 compounds, 0.41% hits. cell killing (% activity), % at 4 µM or 5 µM. PPC-1 cells + TRAIL, ATPLite viability luminescence;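 active means cell killing above 50% in the first pass at 4 µM, then a duplicate retest at 5 µM averaging 50% or more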;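 further: plate controls were cells with TRAIL plus DMSO for no effect and medium-only wells lacking cells for full effect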
# PKD1 kinase inh: inhibitors of human PKD1 kinase, biochemical, fluorescence polarization | Serine/threonine-protein kinase D1 (Homo sapiens), Q15139 | PKD1 kinase fluorescence polarization assay | inhibition, % (test concentration not listed) | 200,000 compounds, 0.056% hits | AID 797, 2007; in the data active means inhibition above about 50%
# Active calls of the source: *; nt = no result given.
SMILES,Wee1 stabilizer,TRAIL sens C8,FLuc inh counter,FLuc stim CS,PPC-1+TRAIL kill,PKD1 kinase inh
CCOC(=O)c1cnc2ccccc2c1Nc1cccc(C(=O)O)c1,-1,5,86*,0.1,5,0
C=CCn1c(C)cc(C2=NNC(=NC(C)(C)C)SC2)c1C,-3,70*,90*,0.1,49,-6
O=C(CCl)Nc1ccccc1Sc1ccccc1,0,83*,-5,1,12,2
CC(C)N=C1NN=C(c2ccc(Cl)c(Cl)c2)CS1,0,42,64*,0.4,-5,3
COc1ccc(C(=O)N/C(=C\c2cn(C)c3ccccc23)C(=O)NCCCN2CCOCC2)cc1OC,nt,-11,nt,nt,nt,nt
Nc1nc(-c2ccc(Oc3ccccc3)cc2)cs1,nt,10,nt,nt,nt,nt
CC1CN(C2CCCCC2)C(=S)NC1=O (configuration not stated),nt,-10,nt,nt,nt,nt
COCCN(C(=O)CSc1nnc(-c2ccc(C(C)(C)C)cc2)n1N)c1c(N)n(CC(C)C)c(=O)[nH]c1=O,nt,-6,nt,nt,nt,nt
CS(=O)(=O)Nc1cccc(NC(=O)C2Cc3c(-c4ccccc4)ccnc3O2)c1 (configuration not stated),nt,57*,nt,nt,nt,nt
CC(C)n1cnc2cc(NCc3ccccc3O)ccc21,4,-5,nt,nt,23,nt
O=C(C=C1SCCS1)/C=C/c1ccco1,-2,34,70*,0.3,4,-19
O=C(NC1=NCCS1)c1cccs1,0,45*,-4,1,0,0
CN(C)c1ccc(NC(=O)c2cccc(C(=O)Nc3ccc(N(C)C)cc3)n2)cc1,2,53*,56*,0.4,34,8
O=[N+]([O-])c1cccc(CSc2nc3ccccc3[nH]2)c1,-1,-3,3,1,24,-10
c1ccc(Oc2ccc(-c3ccnc4nc(N5CCOCC5)nn34)cc2)cc1,9.3*,6,-9,1.1,5,-6
O=C(N/N=C/c1cccc([N+](=O)[O-])c1)c1ccc(Br)cc1,2,12,27,0.7,nt,4
Cc1nnc2c(NC3CCCCC3)nc3ccccc3n12,nt,-3,nt,nt,nt,nt
Cn1cccc1/C=C1\CCc2ccccc2C1=O,4,61*,70*,0.3,8,1
Cc1ccc(C(=O)Nc2ccc3c(c2)OCO3)cc1,-2,74*,88*,0.1,72*,-1
O=C(C[C@H]1CC[C@H](NC(=O)C2CCOCC2)[C@@H](CO)O1)NCc1ccncc1,nt,15,nt,nt,nt,nt
Nc1nc(SCC(=O)Nc2ccc([N+](=O)[O-])cc2)[nH]c(=O)c1NC(=O)c1ccc(Br)o1,nt,6,nt,nt,nt,nt
CC(=O)N1CCCC1(C(=O)O)c1ccccc1 (configuration not stated),-2,2,nt,nt,-10,nt
CC(=O)c1ccc(N2CCN(C(=O)CN3C(=O)NC4(CCCCC4)C3=O)CC2)c(F)c1,nt,-4,nt,nt,nt,nt
Nc1ccccc1C#CC(=O)c1ccccc1,nt,64*,nt,nt,nt,nt
O=C(O)CCN(CC(=O)c1ccc(Cl)cc1)S(=O)(=O)c1ccc([N+](=O)[O-])cc1,nt,-9,nt,nt,nt,nt
SMILES,Wee1 stabilizer,TRAIL sens C8,FLuc inh counter,FLuc stim CS,PPC-1+TRAIL kill,PKD1 kinase inh
O=C(NCc1ccccn1)C1CCN(Cc2cnn(-c3ccccc3)c2-n2cccc2)CC1,-2,-1,5,1,23,-2
CCC(C)c1ccc(NC(=O)c2ccco2)cc1 (configuration not stated),nt,73*,nt,nt,nt,nt
CCOC(=O)c1[nH]c2ccc(C)cc2c1N,6,-2,51*,0.5,21,-1
CCCc1cc(=O)[nH]c(SCc2cc(C(=O)OC)c(C)o2)n1,0,-10,-6,1.1,14,-1
Cc1ccsc1C1Nc2ccccc2C(=O)N1O (configuration not stated),9.0*,2,2,1,4,4
Cn1cc(C(=O)c2ccc(Cl)cc2Cl)cc1C(=O)N/N=C(\N)COc1ccc(Cl)cc1Cl,2,14,-6,1.1,34,-3
C[C@H](NC(=O)c1ncn2c1c(=O)[nH]c1ccccc12)c1ccccc1,nt,22,nt,nt,nt,nt
CC1CCCCN1C(=O)COc1ccc(F)cc1 (configuration not stated),9.6*,-6,2,1,2,-5
Nc1nn(-c2cccc(F)n2)cc1-c1ccc(Cl)cc1,5,47,57*,0.4,26,-6
O=C(N/N=C/c1ccc([N+](=O)[O-])s1)c1ccncc1,3,29,-3,1,18,-1
CCOc1cc(/C=C/c2cc(C(=O)O)c3ccccc3n2)ccc1OC,1,58*,86*,0.1,28,-3
Cc1ccccc1C(=O)NC(=S)Nc1ccccc1C(F)(F)F,-1,1,71*,0.3,7,-1
Cc1ccc(NCC(=O)c2ccc([N+](=O)[O-])cc2)cc1,9.4*,13,-3,1,-3,-1
COc1cc(-c2noc(CCCC(=O)Nc3ccc(C(N)=O)cc3)n2)cc(OC)c1OC,10*,9,nt,nt,-4,nt
OCC(O)C1OC(Nc2ccc(Cl)cc2)C(O)C1O (configuration not stated),6,13,nt,nt,-4,nt
CCOC(=O)c1c(CSC(=N)N)n(-c2ccc(Br)cc2)c2cc(Br)c(OC(C)=O)cc12,6,9,-5,1,14,5
CN1/C(=C\C(=O)COC(=O)CNC(=O)c2ccc3ccccc3c2)C(C)(C)c2ccccc21,-2,3,-7,1.1,16,1
NC(=O)c1ccsc1NC(=O)c1coc2ccccc2c1=O,10*,52*,71*,0.3,29,0
CC(=O)Nc1ccc(-c2cn3cc(C)ccc3n2)cc1,0,45,84*,0.2,40,4
O=C(Nc1nc2ccccc2[nH]1)c1ccc([N+](=O)[O-])cc1,3,51*,51*,0.5,48,2
Cc1ccc(NC(=O)c2ccc(F)cc2F)cc1NS(C)(=O)=O,9.2*,3,nt,nt,4,nt
O=C(COC(=O)c1c(Cl)ccc(Cl)c1Cl)NCC1CCCO1 (configuration not stated),nt,-1,nt,nt,nt,nt
COc1cccc(CNc2nc3cc(-c4ccc(OC)cc4C)sc3c(=O)n2C)c1,nt,17,nt,nt,nt,nt
CCOc1ccc(/C=C2\CCc3ccccc3C2=O)cc1,1,77*,nt,nt,35,nt
